High-throughput results (PubChem)
TAAR1 ag: human TAAR1 agonists, primary screen, Fluo-8 calcium fluorescence, CHO RD-HGA16 cells; Trace amine-associated receptor 1 (Homo sapiens), Q96RJ0; vehicle wells 0%, saturating PEA agonist 100%; activation, % at 3 µM; hit rate 0.99% among 360,000;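 active means activation above the mean activation of all test compounds in the run plus 3 SD, cut at about 38% in these data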
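Test system: RD-HGA16 (CHO) cells co-expressing Gα16 and hTAAR1; dosing: one-point dosing at 3 µM (nominal); timing: 17-24 h seeding, 75 min 37 °C dye, 30 min RT; signal: kinetic Fluo-8 calcium fluorescence; read-out basis: % activation relative to PEA EC100 response; controls: DMSO and PEA EC100; replicates: n 1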
OXTR agonist: human OXTR agonists, primary screen, fluorescence, CHO-OTR cells, Fluo-8 calcium; Fluo-8 calcium fluorescence; normalized: DMSO 0%, oxytocin 100%; Oxytocin receptor (Homo sapiens), P30559; activation, % at 3 µM; hit rate 0.32% among 320,000;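 active means activation above the mean of all tested compounds plus 3 SD, cutoff set per screening run, cut at about 20% in these data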;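 further: peak over basal fluorescence ratio from a 100 s FLIPR kinetic read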
V1R ag counter: agonists of human V1a receptor, primary screen, counter-screen for OXTR agonist project, fluorescence, CHO-V1R cells | activation, % at 3 µM | Fluo-8 calcium fluorescence, agonist mode; 0% DMSO, 100% 3 nM vasopressin | hit rate 0.25% among 320,000 | Vasopressin V1a receptor (Homo sapiens), P37288 | AID 2797, 2010;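 active means activation above the mean activation of all tested compounds plus 3 SD, per screening run, cut at about 20% in these data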;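 further: signal is peak over basal fluorescence ratio across a 100 second FLIPR read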
Target sequence (P37288 whole entry, looked up): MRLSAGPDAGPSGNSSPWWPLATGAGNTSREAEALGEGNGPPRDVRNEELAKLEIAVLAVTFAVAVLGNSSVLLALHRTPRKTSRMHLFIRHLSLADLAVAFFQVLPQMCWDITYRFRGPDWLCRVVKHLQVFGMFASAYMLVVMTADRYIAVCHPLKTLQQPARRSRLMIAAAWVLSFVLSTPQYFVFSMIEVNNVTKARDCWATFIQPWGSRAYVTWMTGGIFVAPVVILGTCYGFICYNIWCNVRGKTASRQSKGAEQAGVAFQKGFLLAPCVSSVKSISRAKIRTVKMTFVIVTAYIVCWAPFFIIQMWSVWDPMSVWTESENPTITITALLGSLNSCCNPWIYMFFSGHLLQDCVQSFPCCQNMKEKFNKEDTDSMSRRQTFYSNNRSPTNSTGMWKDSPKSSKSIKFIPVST
OXTR potentiate: human OXTR potentiators, primary screen, fluorescence, CHO-OTR cells, Fluo-8 calcium; Fluo-8 calcium fluorescence, potentiator mode; 0% = oxytocin EC15, 100% = EC100; activation, % at 3 µM; hit rate 0.061% among 320,000; AID 2445, 2010;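 active means activation above that plate's cutoff, the mean activation of tested compounds plus 3 SD, cut at about 6.6% in these data, passing the limit was not always enough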;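 further: 100% uses oxytocin at 75 nM as the full agonist control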
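System: human OTR in CHO cells; Also added: sub-maximal oxytocin, roughly EC15; Timing: compound 6 min at room temperature before oxytocin, 100 s read; Technique: Fluo-8 intracellular calcium fluorescence, ex 470-495, em 515-575 nm; Controls: oxytocin EC15 low and EC100 high; Replication: singlicate.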
TAAR1 antag: human TAAR1 antagonists, primary screen, Fluo-8 calcium fluorescence, CHO RD-HGA16 cells; Trace amine-associated receptor 1 (Homo sapiens), Q96RJ0; antagonist; inhibition, % at 3 µM; hit rate 1.5% among 360,000; AID 624466, 2012;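 active means inhibition above a per-plate cutoff, the mean inhibition of test compounds on that plate plus 3 SD, cut at about 49% in these data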;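 further: 0% = DMSO plus EC80 beta-PEA response and 100% = DMSO alone without agonist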
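Test system – hTAAR1-expressing CHO RD-HGA16 cells, Gα16-coupled · Reagent – β-PEA at EC80 concentration, post-compound challenge · Compound dosing – 3 µM, single point · Timing – 140 s kinetic read after compound, 140 s after agonist · Detection – Fluo-8 intracellular calcium dye fluorescence, real-time kinetic reads · Control set – DMSO and EC80 PEA controls · Repeats – n of 1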
nonsel antag count: nonselective antagonists in TAAR1 counter-screen cells, counter-screen for hTAAR1 antagonist project, cell-based, fluorescence, calcium; inhibition, % at 3 µM; shares compounds with TAAR1 antag; hit rate 77% among 2,400; counterscreen cell line, antagonist mode; in the data active means inhibition above about 22%;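 further: CHO-Ga16 host cells stimulated with ATP at an EC80 level; 0% = agonist EC80 plus vehicle and 100% = vehicle without agonist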
TAAR1 ant conf: human TAAR1 antagonists, retest of hits, confirmation, cell-based, fluorescence. inhibition, % at 3 µM. hit rate 40% among 2,400. TAAR1-expressing cells, fluorescence antagonist read-out. AID 651785, 2012. shares compounds with TAAR1 antag; in the data active means inhibition above about 49%;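 further: CHO-Ga16 host cells challenged with agonist PEA near its EC80; 0% = agonist at EC80 plus vehicle and 100% = vehicle with no agonist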
Ga16 ag counter: calcium activation in Ga16-expressing cells, counter-screen for TAAR1 antagonist project, cell-based, fluorescence; shares compounds with TAAR1 antag; agonist counterscreen; activation, % at 3 µM; hit rate 18% among 2,400; in the data active means activation above about 12%;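 further: 0% = vehicle wells and 100% = saturating stimulus response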
TAAR1 ag counter: TAAR1 activation by candidate antagonists – cell-based, fluorescence, counter-screen for TAAR1 antagonist project; shares compounds with TAAR1 antag; hTAAR1 cell line, agonist mode; activation, % at 3 µM; hit rate 2% among 2,400; AID 651955, 2012; in the data active means activation above about 37%;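 further: CHO cells stably expressing TAAR1 with calcium dye readout; 0% = DMSO vehicle and 100% = full agonist response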
* marks the source's active call; other numbers are inactive results; x = no result given. A selection: hits, their analogues and other compounds. The true share with any hit is near 2.3%.

SMILES | TAAR1 ag | OXTR agonist | V1R ag counter | OXTR potentiate | TAAR1 antag | nonsel antag count | TAAR1 ant conf | Ga16 ag counter | TAAR1 ag counter
CCCCOc1cc(CC2CNC(=O)N2)ccc1OC (stereo not given) | 1 | -1 | 0 | -8 | -14 | x | x | x | x
CCOC(=O)CN(C(=O)COc1nc(-c2ccccc2)cc(C)c1C#N)c1cccc(OC)c1 | 10 | -1 | 0 | -5 | 55* | 25* | 46 | 6 | 8
CCN=C1SC(C(=O)Nc2ccccc2)CC(=O)N1CC (stereo not given) | 21 | 4 | 1 | -17 | 65* | 31* | 54* | 9 | 10
CN(C(=O)c1cccc(NC(=O)c2ccccc2)c1)C1CCCCC1 | -1 | 0 | 2 | -4 | -7 | x | x | x | x
COc1ccc(OCC(=O)NNC(=O)c2ccccc2OCc2c(C)noc2C)cc1 | 1 | -1 | 0 | 0 | 0 | x | x | x | x
Cc1ccc2c(c1)nnn2C1CCN(S(=O)(=O)c2ccc3ccccc3c2)CC1 | 3 | 1 | 2 | -3 | 8 | x | x | x | x
COc1ccc(OC)c2sc(N(CCCN(C)C)C(=O)c3ccc(S(=O)(=O)N4CCc5ccccc5C4)cc3)nc12 | x | 11 | 2 | -7 | x | x | x | x | x
NC(=O)c1nsc(C(=O)N(c2ccccc2)C(C(=O)NC2CCCC2)c2ccncc2)c1N (stereo not given) | 0 | -1 | -1 | -5 | -24 | x | x | x | x
COc1ccc(CCNS(=O)(=O)c2ccc([N+](=O)[O-])cc2)cc1OC | 0 | 1 | 1 | -1 | -6 | x | x | x | x
CCSc1nnc(NC(=O)CSc2nnc(Cc3cccn3C)n2-c2ccc(F)cc2)s1 | 6 | x | x | x | -9 | x | x | x | x
OC(c1ccccc1)c1nc(-c2cncnc2)cs1 (stereo not given) | 0 | x | x | x | 1 | x | x | x | x
COc1cccc(OC)c1C(=O)Nc1cccc(S(=O)(=O)Nc2ccccc2Cl)c1 | 5 | 0 | 2 | -6 | 7 | x | x | x | x
O=C(OCC(=O)N(Cc1ccccc1)Cc1ccccc1)c1cccc(O)c1 | 7 | -1 | 0 | -3 | 63* | 26* | 40 | 2 | 2
COc1cccc(CN2CCN(C(=O)c3cc(-c4cccnc4)nc4ccc(C)cc34)CC2)c1 | 14 | 1 | 0 | -17 | 66* | 27* | 48 | 9 | 8
CC1=NOC(=O)/C1=C\c1ccc(-c2ccc(Cl)cc2Cl)o1 | 14 | x | x | x | 53* | 79* | 72* | 29* | 25
COc1ccccc1N(C)S(=O)(=O)c1ccc(C(=O)OCC(=O)NCc2cccs2)cc1 | 15 | 1 | 3 | -6 | 83* | 38* | 62* | 10 | 13
CCOC(=O)CNC(=O)Cn1cnc2c(nnn2-c2cccc(Cl)c2)c1=O | 6 | 0 | 0 | -2 | -16 | x | x | x | x
COc1ccccc1OCC(=O)NNC(=O)C1CCN(c2ncnc3sc(C)c(C)c23)CC1 | 9 | 2 | 5 | -7 | 44 | x | x | x | x
CC(=O)c1cc2c(cc1NS(=O)(=O)c1ccc(F)cc1)OCO2 | 14 | 0 | 0 | -14 | 3 | x | x | x | x
CC(C)(O)C#Cc1ccc(CN2CCN(Cc3ccccc3)C(CCO)C2)s1 (stereo not given) | 2 | 2 | 1 | 0 | -11 | x | x | x | x
O=C(N/N=C/c1cn(-c2cccs2)nc1-c1ccccc1)c1ccccc1O | 11 | 3 | 4 | -7 | 75* | 55* | 60* | 13* | 10
